Test system: Trypanosoma cruzi
Experiment: Antitrypanosomal activity against Trypanosoma cruzi Columbian bloodstream forms infected in C3H mouse assessed as survival of mouse at 100 mg/kg/day, po administered 5 days postinfection for 10 consecutive days measured after 31 days
Assay type: functional
Summary of the method: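 Male C3H/He (H-2k) mice infected i.p. with 5 × 10^3 Colombian-strain bloodstream trypomastigotes; only parasitemia-positive mice grouped (n ≥ 6). DB766 100 mg/kg/day given i.p. (0.1 ml) or by gavage (0.1 ml), daily for 10 treatments. Parasitemia by Pizzi-Brener method; mortality checked daily, expressed as cumulative percentage.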

**Q.** `CC(C)Oc1cc(NC(=N)c2ccccn2)ccc1-c1ccc(-c2ccc(NC(=N)c3ccccn3)cc2OC(C)C)o1` was tested. Which Activity did it give?
**A.** The Activity was 100%.
